The values below come from publication PMC8742638 (Clinical and Translational Science, 2021).

Read-outs that look alike come from different tables or passages of the source.

Series [1] is classed as in vivo, human. The settings on record: for Tmax: healthy female subjects, median (range); for bioavailability: oral. A digest of the protocol:
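Healthy female volunteers fasted about 10 h, then took a 100 mg oral tablet. A 13C-labeled microdose (15 µg/ml target, PEG-400 solution diluted in saline, filtered) was infused i.v. 4 h later. Plasma was sampled predose and 1–72 h post-oral, and 5–30 min post-i.v. Concentrations were measured by LC-MS/MS against a 0.0300–15.0 ng/ml calibration (1/x² weighting). Noncompartmental analysis used the actual i.v. dose, assayed from the unflushed infusion line.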

The subject of series [2] is CYP3A4 enzyme. The settings on record: cited from earlier work.
Series [3] in a line: Stability and adsorption of the venetoclax microdose solution. The format is physicochemical. The settings on record: during formulation and process development.
For series [4] the following is noted: cited from earlier work.
The mark [5] stands for this setting: 100 µg 13C-venetoclax solution for IV infusion, N = 11, mean (%CV).
Setting [6] is: 100 µg 13C-venetoclax solution for IV infusion, actual dose, N = 11, mean (%CV).
[7] abbreviates: 100 mg venetoclax oral tablet, fasting, N = 12, mean (%CV).
Setting [8] is: female, human, plasma, po, 100 mg.

Take [^13C7]‐venetoclax [^13C‐venetoclax]: the “t 1/2” value in series [1] (100 µg 13C-venetoclax solution for IV infusion, N = 11, harmonic mean (pseudo %CV)) was 14.4 (5.5) h. In series [1] (setting [5]), the AUCinf is given as 0.036 (39%) µg·h/ml, the AUCt is on record as 0.034 (37%) µg·h/ml and the Cmax is 0.019 (19%) µg/ml. Also, in series [1] (setting [6]), the AUCinf/dose is recorded as 324 (37%) (ng·h/ml)/mg, the AUCt/dose was 310 (36%) (ng·h/ml)/mg and the Cmax/dose is 176 (16%) (ng/ml)/mg.
`CC1(C)CCC(CN2CCN(c3ccc(C(=O)NS(=O)(=O)c4ccc(NCC5CCOCC5)c([N+](=O)[O-])c4)c(Oc4cnc5[nH]ccc5c4)c3)CC2)=C(c2ccc(Cl)cc2)C1` [venetoclax]: in series [1] (setting [7]), the AUCinf/dose is recorded as 19.3 (45%) (ng·h/ml)/mg and the Cmax/dose is given as 1.49 (47%) (ng/ml)/mg. The Tmax in series [1] (100 mg venetoclax oral tablet, fasting, N = 12) is 4.2 (4.0–6.0) h. The half-life in series [1] (female, human, plasma, iv, 100 µg, t 1/2, 100 µg 13C-venetoclax solution for IV infusion, N = 11, harmonic mean (pseudo %CV)) is roughly 14 h. The bioavailability in series [1] (female, human, plasma, 100 mg) came to 5.4%. In series [1] (setting [8]), this molecule yielded a total exposure AUC(0-inf) of 1930 ng·h/mL, an area under the curve AUC(0-t) of 1850 ng·h/mL and a Cmax of 149 ng/mL. Besides, the Tmax in series [1] (female, human, plasma, po, 100 mg, Tmax, 100 mg venetoclax oral tablet, fasting, N = 12) is roughly 4 h. For the same molecule, the half-life in series [1] (female, human, plasma, po, 100 mg, t 1/2, 100 mg venetoclax oral tablet, fasting, N = 12, harmonic mean (pseudo %CV)) is roughly 14 h. Moreover, the “fraction metabolized by the liver in a single pass” value in series [1] (from hepatic extraction ratio) is given as 6%. Also, the bioavailability in series [1] (human, plasma) was in the range of 18 to 28%. In addition, the metabolism result in series [2] is reported as “predominantly metabolized by the CYP3A4 enzyme”. Moreover, the “adsorptive losses on the infusion line” value in series [3] is 1 to 2 µg/mL. Further, in series [4], the pharmacokinetic linearity result was “linear between 150 and 800 mg dose”; the terminal half-life is on record as 16 h; the “time to reach Cmax after dosing” value was 6 to 8 h.

Broadly, the half-life is the time in which the quantity being followed falls by half. A lower half-life goes with rapid decline. The bioavailability is dose-corrected exposure relative to a reference, in per cent. A low value points to little systemic uptake. The term AUC(0-inf) denotes the area under the concentration-time curve extrapolated to infinity. Low values mean less exposure, high ones more exposure. Usually AUC(0-t) stands for the area under the concentration-time curve up to a stated or last time point.
